Where two headings read alike, the source gives them in different places.
Key:
[1] = Population PK model of venetoclax in healthy subjects; format: in vivo, healthy female subjects
Outline: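 Pooled data from 203 healthy women (21–65 y, BMI 18.6–30.1 kg/m2) given oral doses of 10–400 mg, 1–4 times with ≥7-day washout, after a 10-h fast or within 30 min of a low/moderate/high-fat breakfast. Serial plasma sampling up to 96 h; assayed by liquid–liquid extraction LC-MS/MS. Two-compartment nonlinear mixed-effects model with lagged first-order absorption, exponential IIV on CL/F, Vc/F and F, and combined residual error. Covariates kept by backward elimination (P < 0.01); low-fat meal as reference.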

B‐lymphocytes = format: in vivo, healthy female subjects; conditions: for time for B‐lymphocytes to recover to 90% of baseline levels: average
Outline: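 B-lymphocytes counted at baseline and after dosing. Individual post hoc PK estimates were fixed, then a Friberg-type semimechanistic model was fitted with a linear drug effect. It has a proliferation compartment, sequential transit compartments, a circulating pool, and feedback (baseline/current count, exponent γ). Baseline was the median predose count, with IIV. Log-transformed counts were fitted with additive residual error and checked by goodness-of-fit plots. Simulations covered single doses.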

[2] = cited from earlier work
CYP3A = conditions: cited from earlier work
P‐glycoprotein = conditions: cited from earlier work
[3] = test system: breast cancer resistance protein; conditions: cited from earlier work
[4] = 4‐week dog studies, male; no reference given; cited from earlier work
B cells = conditions: patients with rheumatoid arthritis; cited from earlier work
[5] = covariate effect on bio-availability relative to low-fat meal
[6] = model simulation, 200 mg single dose

CC1(C)CCC(CN2CCN(c3ccc(C(=O)NS(=O)(=O)c4ccc(NCC5CCOCC5)c([N+](=O)[O-])c4)c(Oc4cnc5[nH]ccc5c4)c3)CC2)=C(c2ccc(Cl)cc2)C1 [venetoclax, Venetoclax]
Fasting on F1 [1, 5]: 0.29 | Moderate/high‐fat on F1 [1, 5]: 1.47 | Chinese on F1 ([1]; covariate effect on bio-availability, Chinese ethnicity): 1.53 | Azithromycin on F1 ([1]; covariate effect on bio-availability, coadministration of azithromycin): 0.65 | Rifampin on F1 ([1]; covariate effect on bio-availability, coadministration of rifampin): 4.91 | Low fat on F1 ([1]; covariate effect on bio-availability, low-fat meal is the reference category): 1 | Vd ([1]; female, human, plasma, oral): 99 L | higher bioavailability with coadministration of rifampin ([1]; in vivo): 391% | higher clearance with coadministration of rifampin ([1]; in vivo): 167% | lower bio‐availability with coadministration of azithromycin ([1]; in vivo): 35% | Dose nonlinearity on F1 ([1]; parameter Fixed, not estimated): −0.178 | ALAG, absorption lag time ([1]; population PK estimate): 0.04 days | KA, absorption rate ([1]; population PK estimate): 3.83 day⁻¹ | CL/F, apparent clearance ([1]; population PK estimate, oral, healthy subjects): 449 L/day | higher bio‐availability with a moderate/high‐fat meal ([1]; relative to a low‐fat meal): 47% | lower bio‐availability under fasting conditions ([1]; relative to a low‐fat meal): 71% | B‐cell count recovered to 90% of baseline (B‐lymphocytes; even at the 400 mg dose): ≤ 2 months | Slope of drug effect (B‐lymphocytes; linear drug effect on B-lymphocytes, PD model parameter estimate): 20.9 | decrease in B‐lymphocytes (B‐lymphocytes; [6]): 24% (15–35%) | time for B‐lymphocytes to recover to 90% of baseline levels (B‐lymphocytes; [6]): 48 (21–64) days | time for B‐lymphocytes to recover to 90% of baseline levels (B‐lymphocytes; model simulation, 400 mg single dose): 59 (30–66) days | recovery of B‐lymphocytes to 90% of baseline levels (B‐lymphocytes; model simulation, three 200 mg doses every week or every other week): ≤ 2 months | time for B‐cell count to rise back to baseline (B‐lymphocytes; simulations/observed data): 2–3 months | increase of venetoclax exposures by food ([2]; compared with fasting conditions): threefold to fivefold | mean terminal elimination half‐life ([2]; healthy subjects): 17 h | mean terminal elimination half‐life ([2]; subjects with severe hepatic impairment): 35 h | metabolizing enzyme (CYP3A): mainly metabolized by CYP3A | P‐glycoprotein transporter substrate (P‐glycoprotein): substrate | breast cancer resistance protein transporter substrate [3]: substrate | toxicology finding [4]: testicular toxicity (germ cell loss)

rituximab
time of reduction in B cells from circulation postinfusion (B cells): 1–28 weeks

Reference: publication PMC6853148 (Clinical and Translational Science, 2019)
